# Experimental data: ChEMBL document CHEMBL1141716, “Discovery and optimization of substituted piperidines as potent, selective, CNS-penetrant alpha4beta2 nicotinic acetylcholine receptor potentiators” (Bioorg Med Chem Lett, 2008)
# Active and inactive are the calls of the source. No cut-off for these calls is given here.
# What was measured:
# [1] = biological target: T1, Neuronal acetylcholine receptor; alpha4/beta2 (Homo sapiens, UniProt P17787+P43681); experiment: Activation of human alpha4beta2 nAChR assessed as potentiation of submaximal response to […] relative to maximal nicotine response; type: protein-complex assay
# Procedure, shortened: (§1)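 Fluorescence-based functional assay; compounds first screened at 10 µM for increase of the fluorescent response to an EC₁₂ concentration of nicotine, actives then run dose–response; EC₅₀ and peak response recorded, efficacy expressed as % of maximal nicotine response; average of n ≥ 2.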
# [2] = biological target: T1, Neuronal acetylcholine receptor; alpha4/beta2; experiment: Activation of human alpha4beta2 nAChR assessed as potentiation of submaximal response to nicotine induced current; procedure, shortened: as §1
# [3] = biological target: Neuronal acetylcholine receptor; alpha4/beta2 (Rattus norvegicus) (UniProt P09483+P12390); experiment: Activation of rat alpha4beta2 nAChR expressed in HEK293 cells assessed as potentiation of acetylcholine-induced current by whole cell patch clamp; type: cell-based
# Procedure, shortened: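 Whole-cell patch-clamp with fast-flow perfusion under physiological ionic conditions; acetylcholine as agonist, holding potential −80 mV; compound also applied alone to check for evoked inward currents.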
# [4] = Drug level in Sprague-Dawley rat CSF at 5 mg/kg, ip after 1 hr; type: ADME, organism-based, Cerebrospinal fluid; design: dose 5 mg/kg, route intraperitoneal; details: read-out: Drug uptake
# Procedure, shortened: (§2)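 Rats dosed ip at 5 mg/kg in DMSO; sacrificed at 1 h; plasma, brain and CSF collected and drug concentrations measured.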
# [5] = Drug level in Sprague-Dawley rat brain at 5 mg/kg, ip after 1 hr; type: ADME, organism-based; design: dose 5 mg/kg, route intraperitoneal; details: read-out: Drug uptake; procedure, shortened: as §2
# [6] = biological target: Neuronal acetylcholine receptor; alpha4/beta2 (Rattus norvegicus, UniProt P09483+P12390); experiment: Activation of rat alpha4beta2 nAChR by fluorescence assay; type: protein-complex assay
# [7] = biological target: T1, Neuronal acetylcholine receptor; alpha4/beta2; experiment: Displacement of [3H]cytisine from human alpha4beta2 nAChR at =>30 uM; type: protein-complex assay
# [8] = biological target: Neuronal acetylcholine receptor subunit alpha-7 (Homo sapiens, UniProt P36544); experiment: Activation of human alpha7 nAChR assessed as potentiation of submaximal response to nicotine induced current
# [9] = Plasma concentration in Sprague-Dawley rat at 5 mg/kg, ip after 1 hr; type: ADME, organism-based; design: dose 5 mg/kg, route intraperitoneal; procedure, shortened: as §2
# MDR1 = experiment: Permeability efflux ratio in MDR1 expressing pig LLC-PK1 cells; type: ADME, cell-based, Sus scrofa
# [10] = biological target: Neuronal acetylcholine receptor; alpha3/beta4 (Homo sapiens, UniProt P30926+P32297); experiment: Activation of human alpha3beta4 nAChR assessed as potentiation of submaximal response to nicotine induced current; type: protein-complex assay; procedure, shortened: as §1
# [11] = biological target: Neuronal acetylcholine receptor; alpha3/beta2 (Homo sapiens, UniProt P17787+P32297); experiment: Activation of human alpha3beta2 nAChR assessed as potentiation of submaximal response to nicotine induced current; procedure, shortened: as §1
# Sequence of Neuronal acetylcholine receptor; alpha3/beta2 (P17787 whole entry): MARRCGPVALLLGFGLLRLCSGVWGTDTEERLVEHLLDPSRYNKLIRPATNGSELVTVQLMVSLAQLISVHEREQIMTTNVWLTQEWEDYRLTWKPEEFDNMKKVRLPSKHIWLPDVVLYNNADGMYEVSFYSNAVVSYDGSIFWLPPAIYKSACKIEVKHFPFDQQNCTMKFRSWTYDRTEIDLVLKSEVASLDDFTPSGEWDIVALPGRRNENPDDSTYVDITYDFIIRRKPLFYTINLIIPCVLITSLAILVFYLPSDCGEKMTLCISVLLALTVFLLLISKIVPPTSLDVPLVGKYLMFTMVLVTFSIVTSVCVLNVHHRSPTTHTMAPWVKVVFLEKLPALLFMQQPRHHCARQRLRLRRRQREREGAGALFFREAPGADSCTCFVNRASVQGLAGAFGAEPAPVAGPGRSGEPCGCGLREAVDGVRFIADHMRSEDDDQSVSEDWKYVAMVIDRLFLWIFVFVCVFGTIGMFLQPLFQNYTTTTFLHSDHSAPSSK
# Sequence of Neuronal acetylcholine receptor; alpha3/beta2 (P32297 whole entry): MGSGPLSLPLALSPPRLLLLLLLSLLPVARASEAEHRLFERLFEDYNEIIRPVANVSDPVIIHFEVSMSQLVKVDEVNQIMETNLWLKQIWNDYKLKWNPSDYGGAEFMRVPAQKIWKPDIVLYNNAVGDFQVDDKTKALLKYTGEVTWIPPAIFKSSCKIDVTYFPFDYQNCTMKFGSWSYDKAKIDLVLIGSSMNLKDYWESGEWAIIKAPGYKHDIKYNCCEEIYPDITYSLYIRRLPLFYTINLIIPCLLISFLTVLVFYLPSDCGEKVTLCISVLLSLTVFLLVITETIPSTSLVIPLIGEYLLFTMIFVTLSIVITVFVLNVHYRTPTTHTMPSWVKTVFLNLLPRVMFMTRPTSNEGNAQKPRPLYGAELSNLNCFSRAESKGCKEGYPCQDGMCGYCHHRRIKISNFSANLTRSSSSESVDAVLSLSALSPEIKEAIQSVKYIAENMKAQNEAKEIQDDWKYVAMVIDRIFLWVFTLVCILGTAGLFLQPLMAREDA
# T1 sequence (P17787 whole entry): as the sequence (P17787 whole entry) above
# T1 sequence (P43681 whole entry): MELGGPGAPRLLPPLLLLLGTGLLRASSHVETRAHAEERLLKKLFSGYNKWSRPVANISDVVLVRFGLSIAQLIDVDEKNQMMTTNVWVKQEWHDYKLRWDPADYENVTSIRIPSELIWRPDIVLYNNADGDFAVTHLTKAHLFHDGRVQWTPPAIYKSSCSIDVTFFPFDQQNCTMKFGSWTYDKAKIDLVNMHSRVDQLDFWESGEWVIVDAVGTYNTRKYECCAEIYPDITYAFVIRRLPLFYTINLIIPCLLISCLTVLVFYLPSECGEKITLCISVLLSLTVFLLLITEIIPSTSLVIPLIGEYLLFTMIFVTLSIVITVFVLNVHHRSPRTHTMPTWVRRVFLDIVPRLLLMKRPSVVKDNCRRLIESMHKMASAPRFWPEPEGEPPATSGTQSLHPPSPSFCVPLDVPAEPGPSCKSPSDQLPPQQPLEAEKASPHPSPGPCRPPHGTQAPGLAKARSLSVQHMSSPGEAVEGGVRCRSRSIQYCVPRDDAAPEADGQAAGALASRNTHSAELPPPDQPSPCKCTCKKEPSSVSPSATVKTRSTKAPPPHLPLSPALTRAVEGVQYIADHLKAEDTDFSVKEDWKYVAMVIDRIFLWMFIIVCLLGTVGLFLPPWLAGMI
# Sequence of Neuronal acetylcholine receptor; alpha3/beta4 (P30926 whole entry): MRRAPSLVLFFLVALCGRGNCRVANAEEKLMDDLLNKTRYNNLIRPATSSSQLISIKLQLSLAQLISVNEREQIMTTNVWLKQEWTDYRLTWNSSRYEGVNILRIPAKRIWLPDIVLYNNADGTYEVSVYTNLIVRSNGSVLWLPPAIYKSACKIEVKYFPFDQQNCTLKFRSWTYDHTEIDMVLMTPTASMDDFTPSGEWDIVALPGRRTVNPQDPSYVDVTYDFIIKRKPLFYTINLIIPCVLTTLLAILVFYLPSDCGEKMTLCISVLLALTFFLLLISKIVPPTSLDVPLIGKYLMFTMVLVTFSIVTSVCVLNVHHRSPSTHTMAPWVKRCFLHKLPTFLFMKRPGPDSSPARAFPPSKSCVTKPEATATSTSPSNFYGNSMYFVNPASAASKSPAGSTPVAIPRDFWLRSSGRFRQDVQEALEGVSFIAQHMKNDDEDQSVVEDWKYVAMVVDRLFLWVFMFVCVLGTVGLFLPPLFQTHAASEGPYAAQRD
# Sequence of Neuronal acetylcholine receptor; alpha3/beta4 (P32297 whole entry): as the sequence (P32297 whole entry) above
# Sequence of Neuronal acetylcholine receptor; alpha4/beta2 (Rattus norvegicus, UniProt P09483+P12390) (P09483 whole entry): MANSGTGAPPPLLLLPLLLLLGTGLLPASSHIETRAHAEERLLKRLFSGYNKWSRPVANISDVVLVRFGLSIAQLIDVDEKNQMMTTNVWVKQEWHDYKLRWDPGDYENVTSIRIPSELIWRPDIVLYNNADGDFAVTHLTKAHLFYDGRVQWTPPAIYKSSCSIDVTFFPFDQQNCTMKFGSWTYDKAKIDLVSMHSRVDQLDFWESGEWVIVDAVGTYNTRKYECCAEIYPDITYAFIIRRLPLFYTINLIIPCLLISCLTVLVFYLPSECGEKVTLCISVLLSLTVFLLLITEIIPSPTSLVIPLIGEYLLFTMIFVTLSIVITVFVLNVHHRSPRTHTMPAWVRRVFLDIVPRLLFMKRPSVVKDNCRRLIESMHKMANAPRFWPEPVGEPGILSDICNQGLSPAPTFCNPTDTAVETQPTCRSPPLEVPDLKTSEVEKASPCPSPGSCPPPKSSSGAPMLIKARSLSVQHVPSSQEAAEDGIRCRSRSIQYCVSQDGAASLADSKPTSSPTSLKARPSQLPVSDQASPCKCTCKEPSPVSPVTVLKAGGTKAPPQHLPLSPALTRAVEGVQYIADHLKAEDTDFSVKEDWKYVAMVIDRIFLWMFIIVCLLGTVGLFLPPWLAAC
# Sequence of Neuronal acetylcholine receptor; alpha4/beta2 (Rattus norvegicus, UniProt P09483+P12390) (P12390 whole entry): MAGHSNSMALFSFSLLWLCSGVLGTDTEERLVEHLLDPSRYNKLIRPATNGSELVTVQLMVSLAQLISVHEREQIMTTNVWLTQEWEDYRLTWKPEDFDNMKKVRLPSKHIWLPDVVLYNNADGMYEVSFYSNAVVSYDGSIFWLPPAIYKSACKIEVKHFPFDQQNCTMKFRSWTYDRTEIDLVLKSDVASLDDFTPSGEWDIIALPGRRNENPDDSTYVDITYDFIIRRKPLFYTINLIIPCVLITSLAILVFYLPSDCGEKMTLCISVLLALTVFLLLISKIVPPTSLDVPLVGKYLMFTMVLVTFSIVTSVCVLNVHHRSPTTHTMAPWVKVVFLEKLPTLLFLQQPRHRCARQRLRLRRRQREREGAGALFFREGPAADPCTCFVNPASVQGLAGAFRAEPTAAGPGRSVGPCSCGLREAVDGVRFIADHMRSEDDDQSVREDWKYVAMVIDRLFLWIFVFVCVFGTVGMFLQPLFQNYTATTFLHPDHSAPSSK
# Sequence of Neuronal acetylcholine receptor subunit alpha-7 (P36544 whole entry): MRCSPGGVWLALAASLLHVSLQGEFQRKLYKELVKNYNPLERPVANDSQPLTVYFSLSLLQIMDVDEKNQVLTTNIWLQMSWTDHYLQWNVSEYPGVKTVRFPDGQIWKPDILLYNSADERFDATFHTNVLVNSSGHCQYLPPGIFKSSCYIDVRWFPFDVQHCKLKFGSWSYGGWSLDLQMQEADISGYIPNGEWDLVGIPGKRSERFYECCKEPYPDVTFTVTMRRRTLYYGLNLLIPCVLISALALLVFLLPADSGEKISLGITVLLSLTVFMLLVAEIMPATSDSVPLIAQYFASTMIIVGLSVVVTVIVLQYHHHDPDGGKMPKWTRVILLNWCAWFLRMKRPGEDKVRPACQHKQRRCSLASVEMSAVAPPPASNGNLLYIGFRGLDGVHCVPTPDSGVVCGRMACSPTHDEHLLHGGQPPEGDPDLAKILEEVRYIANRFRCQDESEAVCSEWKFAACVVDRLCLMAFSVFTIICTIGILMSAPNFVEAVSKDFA
SMILES,Efficacy [1],EC50 [2],also measured
Fc1cccc(Cl)c1-c1cc(-c2cnn(C3CCNCC3)c2)on1,60%,48 nM,
Cc1c(-c2cc(-c3ccccc3Cl)no2)cnn1C1CCNCC1,71%,18 nM,Activity [3]: Active; concentration at 1 h [4]: 130 nM; concentration at 1 h [5]: 5200 nM; EC50 [6]: 20 nM; Activity [7]: inactive; EC50 [8]: > 100000 nM; concentration at 1 h [9]: 610 nM
Clc1cccc(Cl)c1-c1cc(-c2cnn(C3CCNCC3)c2)on1,73%,410 nM,
Cn1c(-c2cc(-c3c(F)cccc3Cl)no2)cnc1C1(F)CCNCC1,68%,34 nM,efflux ratio (MDR1): 1
Clc1cnccc1-c1cc(-c2cnn(C3CCNCC3)c2)on1,50%,200 nM,
CCn1c(-c2cc(-c3c(F)cccc3Cl)no2)cnc1C1(F)CCNCC1,74%,3 nM,efflux ratio (MDR1): 1; concentration at 1 h [4]: 29 nM; concentration at 1 h [5]: 6500 nM; concentration at 1 h [9]: 600 nM
Fc1ccc(-c2cc(-c3cnn(C4CCNCC4)c3)on2)c(Cl)c1,56%,220 nM,
CN(Cc1cc(-c2ccccc2Cl)no1)C(=O)C1CCNCC1,41%,350 nM,EC50 [10]: > 100000 nM; EC50 [11]: > 100000 nM
Cn1c(-c2cc(-c3c(F)cccc3Cl)no2)cnc1C1CCNCC1,71%,12 nM,efflux ratio (MDR1): > 10
Cc1cc(-c2cnn(C3CCNCC3)c2)on1,19%,1300 nM,

# The next lines start with results.
Efficacy [1],EC50 [2],SMILES,also measured
47%,230 nM,Fc1cccc(-c2cc(-c3cnn(C4CCNCC4)c3)on2)c1Cl,
16%,4600 nM,c1nn(C2CCNCC2)cc1-c1cc(C2CCCCC2)no1,
63%,33 nM,Clc1ccccc1-c1cc(-c2cnc(C3CCNCC3)s2)on1,concentration at 1 h [4]: 21 nM; concentration at 1 h [5]: 8500 nM; concentration at 1 h [9]: 300 nM
87%,3 nM,CCn1c(-c2cc(-c3c(F)cccc3Cl)no2)cnc1C1CCNCC1,efflux ratio (MDR1): > 10
38%,120 nM,Clc1ccccc1-c1cc(-c2cnn(C3CCNCC3)c2)on1,EC50 [10]: > 100000 nM; EC50 [11]: > 100000 nM
,> 100000 nM,c1ccc(-c2cc(-c3cnn(C4CCNCC4)c3)on2)cc1,
42%,130 nM,Clc1sccc1-c1cc(-c2cnn(C3CCNCC3)c2)on1,
66%,6 nM,Cc1c(-c2cc(-c3c(F)cccc3Cl)no2)cnn1C1CCNCC1,
29%,270 nM,Fc1ccc(Cl)c(-c2cc(-c3cnn(C4CCNCC4)c3)on2)c1,
31%,1200 nM,Cc1c(-c2cc(-c3ccccc3)no2)cnn1C1CCNCC1,
